Measurements from ChEMBL document CHEMBL4765239, “Discovery of a Novel Highly Selective Histamine H4 Receptor Antagonist for the Treatment of Atopic Dermatitis” (J Med Chem, 2018).
Converted amounts (≈) assume the structure as drawn.

Tests used:
[1] = Solubility of compound in FaSSIF at pH 6.5 incubated for 0.5 hrs by UPLC-UV analysis
[2] = Intrinsic clearance in CD1 mouse liver microsomes at 5 uM incubated upto 30 mins in presence of NADPH by UPLC-UV analysis; format: ADME, Microsome; details: read-out: CLH
Procedure, shortened: (§1)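 Test compound at 5 µM incubated with pooled CD-1 mouse or human liver microsomes plus 1 mM NADPH. Remaining compound measured by UPLC-UV at 0, 10, 20 and 30 min. CLint derived from the first-order elimination rate constant, normalized to microsomal protein.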

[3] = Solubility of compound in SGF at pH 1.2 incubated for 2 hrs by UPLC-UV analysis; format: physicochemical
Procedure, shortened: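 Compound incubated at 37 °C in FaSSIF (pH 6.5) for 0.5 h or in SGF (pH 1.2) for 2 h. Filtered through 0.45 µm, concentration measured by UPLC-UV.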

[4] = Intrinsic clearance in human liver microsomes at 5 uM incubated upto 30 mins in presence of NADPH by UPLC-UV analysis; format: ADME, Microsome; details: read-out: CLH
Procedure, shortened: as §1

[5] = target: Histamine H4 receptor (Homo sapiens, UniProt Q9H3N8); assay: Displacement of [3H]-histamine from recombinant human histamine H4 receptor expressed in CHO-K1 cell membranes measured after 30 mins by microbeta scintillation counting method; set-up: species or system Cell membrane
Chain of Histamine H4 receptor (Q9H3N8 whole entry): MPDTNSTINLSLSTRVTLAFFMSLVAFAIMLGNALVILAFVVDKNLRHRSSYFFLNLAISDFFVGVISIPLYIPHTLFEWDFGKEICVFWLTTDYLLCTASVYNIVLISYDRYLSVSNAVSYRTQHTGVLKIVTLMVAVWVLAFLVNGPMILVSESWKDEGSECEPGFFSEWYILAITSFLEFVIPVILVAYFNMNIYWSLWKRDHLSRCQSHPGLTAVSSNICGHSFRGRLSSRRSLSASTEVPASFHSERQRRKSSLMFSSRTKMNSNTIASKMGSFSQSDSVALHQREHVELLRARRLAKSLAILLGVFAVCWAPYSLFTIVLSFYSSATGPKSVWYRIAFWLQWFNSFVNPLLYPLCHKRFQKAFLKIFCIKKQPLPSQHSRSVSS

[6] = target: Histamine H3 receptor (Homo sapiens, UniProt Q9Y5N1); assay: Displacement of [3H]-N-alpha-methylhistamine from recombinant human histamine H3 receptor expressed in CHO-K1 cell membranes measured after 30 mins by microbeta scintillation counting method; set-up: species or system Cell membrane
Chain of Histamine H3 receptor (Q9Y5N1 whole entry): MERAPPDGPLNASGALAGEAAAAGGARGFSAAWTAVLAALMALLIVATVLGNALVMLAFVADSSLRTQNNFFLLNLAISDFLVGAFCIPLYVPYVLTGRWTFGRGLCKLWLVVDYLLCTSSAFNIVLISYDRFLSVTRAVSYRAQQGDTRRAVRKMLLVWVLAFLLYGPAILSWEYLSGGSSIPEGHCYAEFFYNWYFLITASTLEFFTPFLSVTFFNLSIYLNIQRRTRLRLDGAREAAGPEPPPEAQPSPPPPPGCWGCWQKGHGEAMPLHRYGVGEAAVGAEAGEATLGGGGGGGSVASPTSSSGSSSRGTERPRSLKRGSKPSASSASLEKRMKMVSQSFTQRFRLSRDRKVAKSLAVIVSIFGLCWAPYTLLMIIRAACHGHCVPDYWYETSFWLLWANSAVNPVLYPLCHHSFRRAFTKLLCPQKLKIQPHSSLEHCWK
Procedure, shortened: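 Competitive binding on CHO-K1 membranes expressing human H3R ([3H]Nα-methylhistamine) or mouse H4R ([3H]histamine). Run in 50 mM Tris-HCl pH 7.4 for 30 min at 27 °C, then filtered onto 0.5% PEI-treated glass fiber and washed three times with ice-cold buffer. Bound radioactivity read by liquid scintillation counting.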

[7] = target: T1, 5-hydroxytryptamine receptor 3A (Homo sapiens) (UniProt P46098); assay: Displacement of [3H]BRL 43694 from human recombinant 5-HT3 receptor at 10 uM after 120 mins by scintillation counting analysis relative to control
T1 sequence (whole entry): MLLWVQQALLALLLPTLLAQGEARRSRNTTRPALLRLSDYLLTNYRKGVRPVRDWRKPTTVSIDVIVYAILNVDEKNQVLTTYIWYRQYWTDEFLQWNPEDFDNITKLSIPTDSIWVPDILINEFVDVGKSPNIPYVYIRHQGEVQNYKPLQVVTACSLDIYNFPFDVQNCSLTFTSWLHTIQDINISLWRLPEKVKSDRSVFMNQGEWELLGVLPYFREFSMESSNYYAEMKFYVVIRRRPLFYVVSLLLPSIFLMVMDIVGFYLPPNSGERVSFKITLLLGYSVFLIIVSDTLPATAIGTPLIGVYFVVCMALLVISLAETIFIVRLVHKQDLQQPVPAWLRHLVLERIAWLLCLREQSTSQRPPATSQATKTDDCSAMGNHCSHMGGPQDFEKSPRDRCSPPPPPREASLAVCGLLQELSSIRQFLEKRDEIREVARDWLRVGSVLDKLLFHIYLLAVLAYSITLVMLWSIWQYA

[8] = target: T2, 5-hydroxytryptamine receptor 3A (Homo sapiens, UniProt P46098); assay: Displacement of [3H]BRL 43694 from human recombinant 5-HT3 receptor after 120 mins by scintillation counting analysis
T2 sequence (P46098 whole entry): T1 sequence (whole entry)

[9] = Cmax in ICR mouse at 50 mg/kg, po measured upto 24 hrs by LC-MS/MS analysis; format: ADME, organism-based; set-up: route oral, dose 50 mg/kg, time <=24; details: in vivo
Procedure, shortened: (§2)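 Female ICR mice, n=3 per group, given test compound orally. Blood sampled at 0.5, 1, 2, 4, 7 and 24 h post dose; plasma levels quantified by LC-MS/MS. Parameters from non-compartmental analysis.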

[10] = Basicity constant, pKa of the compound; format: physicochemical
[11] = Lipophilicity, logD of the compound at pH 7.4; format: physicochemical; details: buffer
[12] = Tmax in ICR mouse at 50 mg/kg, po measured upto 24 hrs by LC-MS/MS analysis; format: ADME, organism-based; details: in vivo
Procedure, shortened: as §2

[13] = AUC (all) in ICR mouse at 50 mg/kg, po measured upto 24 hrs by LC-MS/MS analysis; format: ADME, organism-based; set-up: route oral, dose 50 mg/kg, time <=24; details: in vivo
Procedure, shortened: as §2

SMILES	solubility at 0.5 h [1] [µg/mL]	microsomal CLint at 5 µM [2] [µL/min/mg]	solubility at 2 h [3] [µg/mL]	microsomal CLint at 5 µM [4] [µL/min/mg]	IC50 [5] [µM]	IC50 [6] [µM]	further results
Cc1cnc2nc(N3CCN(C)CC3)c3nncn3c2c1	1900 (≈ 6.72 mM)	2.91	2000 (≈ 7.05 mM)	5.17	–	–	–
Clc1cnc2nc(N3CCN(C4CC4)CC3)c3nncn3c2c1	–	–	–	–	> 10	–	–
CN1CCN(c2nc3ncccc3n3cnnc23)CC1	> 2000	5.36	> 2000	0.61	3	–	–
N[C@@H]1CCN(c2nc3ncc(Cl)cc3n3cnnc23)C1	–	–	–	–	6.3	–	–
CN1CCN(c2nc3ncc(Br)cc3n3cnnc23)CC1	679 (≈ 1.95 mM)	3.13	1930 (≈ 5.54 mM)	1.64	–	71	–
CCOc1nc2nc(N3CCN(C)CC3)c3nncn3c2cc1Cl	–	3.56	–	3.28	0.52	–	–
CN1CCN(C(=O)c2cc3cc(Cl)ccc3[nH]2)CC1 [JNJ-7777120]	378 (≈ 1.36 mM)	128	1410 (≈ 5.09 mM)	6.5	–	> 100	–
CN1CCN(c2cc3ccc(Cl)cc3n3cnnc23)CC1	> 2000	8.43	> 2000	0.86	6.2	> 100	–
CN[C@@H]1CCN(c2nc3ncc(Cl)cc3n3cnnc23)C1	–	–	–	–	4.1	–	–
NC1CN(c2nc3ncc(Cl)cc3n3cnnc23)C1	–	–	–	–	5.2	–	inhibition [7]: 24.5%
CNC1CN(c2nc3ncc(Cl)cc3n3nnnc23)C1	–	–	–	–	0.053	–	inhibition [7]: 18%
CN1CCN(c2nc3ccc([N+](=O)[O-])cc3n3cnnc23)CC1	80.2 (≈ 0.256 mM)	10.4	1900 (≈ 6.06 mM)	2.63	0.17	41	–
CN1CCN(c2nc3ncc(I)cc3n3cnnc23)CC1	126 (≈ 0.319 mM)	3.74	1250 (≈ 3.16 mM)	2.81	–	–	–
CN1CCCN(c2nc3ncc(Cl)cc3n3cnnc23)CC1	–	–	–	–	2.9	11	–
CN1CCN(c2nc3ncc(C(F)(F)F)cc3n3cnnc23)CC1	1230 (≈ 3.65 mM)	2.05	> 2000	1.31	–	43	–
CN1CCN(c2nc3ncc(Cl)cc3n3cnnc23)CC1	1240 (≈ 4.1 mM)	1.98	> 2000	0.6	0.077	–	inhibition ([7]; filed as antagonist): 100%; IC50 [8]: 0.057 µM; Cmax [9]: 4630 ng/mL; pKa [10]: 9.9; logD [11]: 0.95; Tmax [12]: 30 min; AUC at 24 h [13]: 23600 ng·h/mL
CN1CCN(c2nc3ncc(C#N)cc3n3cnnc23)CC1	417 (≈ 1.42 mM)	2.8	1740 (≈ 5.92 mM)	3.49	–	–	–
CN1CCN(c2nc3nc(C#N)c(Cl)cc3n3cnnc23)CC1	–	0.69	–	1.63	–	36	–

SMILES	solubility at 0.5 h [1] [µg/mL]	microsomal CLint at 5 µM [2] [µL/min/mg]	solubility at 2 h [3] [µg/mL]	microsomal CLint at 5 µM [4] [µL/min/mg]	IC50 [5] [µM]	IC50 [6] [µM]	further results
Cc1c(Br)cnc2nc(N3CCN(C)CC3)c3nncn3c12	583 (≈ 1.61 mM)	7.62	1800 (≈ 4.97 mM)	3.84	–	24	–
CN(C)[C@@H]1CCN(c2nc3ncc(Cl)cc3n3cnnc23)C1	–	–	–	–	4.8	–	–
CN1CCN(c2nc3ncc(Cl)cc3c3ncnn23)CC1	–	–	–	–	–	75	inhibition ([7]; filed as antagonist): 96%
CN1CCN(c2nc3cccnc3n3cnnc23)CC1	> 2000	50.2	1920 (≈ 7.14 mM)	8.21	3	–	–
CN(C)C1CN(c2nc3ncc(Cl)cc3n3cnnc23)C1	–	–	–	–	1.2	–	inhibition ([7]; filed as antagonist): 77.5%
Clc1cnc2nc(N3CCN4CCCC4C3)c3nncn3c2c1 (configuration not stated)	–	–	–	–	0.052	24	–
Clc1cnc2nc(N3CCCNCC3)c3nncn3c2c1	–	–	–	–	> 10	–	–
CN1CCN(c2nc3nc(OCC(F)(F)F)c(Cl)cc3n3cnnc23)CC1	–	4.94	–	5.72	–	–	–
CN1CCN(c2nc3ccccc3n3cnnc23)CC1	1190 (≈ 4.42 mM)	73.1	> 2000	11.5	2.3	> 100	–
CN1CCN(c2nc3ccc(Cl)cc3n3cnnc23)CC1	227 (≈ 0.75 mM)	29.1	> 2000	5.83	–	4.4	Cmax [9]: 676 ng/mL; logD [11]: 2.12; Tmax [12]: 40.2 min; AUC at 24 h [13]: 1680 ng·h/mL; IC50 ([5]; cho-k1): 0.022 µM
Clc1cnc2nc(N3CCNCC3)c3nncn3c2c1	–	–	–	–	–	–	pKa [10]: 8.9
CNC1CN(c2nc3ncc(Cl)cc3c3ncnn23)C1	–	–	–	–	1.1	–	inhibition [7]: 32%
Clc1cnc2nc(N3CC4CCCNC4C3)c3nncn3c2c1 (configuration not stated)	–	–	–	–	> 10	–	–
CN1CCN(c2nc3nc(Cl)c(Cl)cc3n3cnnc23)CC1	163 (≈ 0.482 mM)	5.28	1950 (≈ 5.76 mM)	2.55	–	–	–
CN1CCN(c2nc3ncc(Br)cc3n3nnnc23)CC1	–	–	–	–	–	49	inhibition ([7]; filed as antagonist): 89%
Cc1ccc2nc(N3CCN(C)CC3)c3nncn3c2c1	1940 (≈ 6.88 mM)	23.3	> 2000	7.51	0.57	15	–
CN1CCN(c2nc3ncc(Cl)cc3n3nnnc23)CC1	–	–	–	–	–	73	inhibition ([7]; filed as antagonist): 85%
CNC1CN(c2nc3ncc(Cl)cc3n3cnnc23)C1	–	–	–	–	0.065	–	inhibition ([7]; filed as antagonist): 50%
